Assay: Toxicity liver stage against HepG2, at 10uM
Assay type: cell-based
Set-up: test concentration 10 uM, cell line HepG2-A16-CD81EGFP
Conditions: human, HepG2-A16-CD81EGFP cells; read-out: INHIBITION
In short: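 Uninfected HepG2-A16-CD81EGFP cells, 3 × 10^3 per well, 1536-well, plated on prespotted compound at 10 μM final, parasite-free screening media added to match infected plates; puromycin 10 μM positive, DMSO 0.5% negative; run in parallel with 48 h PbLuc assay at 37 °C, 5% CO2; viability by CellTiter-Glo luminescence, normalized to controls.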

CC(C)[C@H](NC(=O)N1CCC(Cc2ccccc2)CC1)C(=O)O
cytotoxicity at 10 µM: -7.44%

CCNC(=O)N1CC[C@H]2CC(=O)N(CC(N)=O)CC[C@H]2C1
cytotoxicity at 10 µM: 10%

O=C(NC[C@H]1OC[C@@H](NC2CCC(F)(F)CC2)[C@@H]1O)N1CCOCC1
cytotoxicity at 10 µM: -0.0603%

CNC(=O)[C@@H]1[C@@H](c2ccccc2)CN2CCN(Cc3cc(C)no3)C[C@H]12
cytotoxicity at 10 µM: 5.94%

CCNCCC(Cc1ccccc1)c1ccco1 (stereo not drawn)
cytotoxicity at 10 µM: 5.31%

Cc1cc(C)n2c(CCCNS(=O)(=O)c3cccs3)nnc2n1
cytotoxicity at 10 µM: 1.57%

COCC(=O)NCc1nn(CCN2CCCC2)c(=O)c2ccccc12
cytotoxicity at 10 µM: -18.9%

Cc1nnc(C2CCN(C(=O)c3cnc4ccccc4n3)CC2)s1
cytotoxicity at 10 µM: 7.1%

O=C(NC[C@H]1OC[C@@H]2CCN(c3ncccn3)C[C@@H]21)c1ccnnc1
cytotoxicity at 10 µM: 7.37%

Cc1noc(C2CCC3(CCN(C(=O)c4ccncn4)CC3)O2)n1 (stereo not drawn)
cytotoxicity at 10 µM: 5.76%

CCOCC1CN(C(=O)c2cccc(C)n2)Cc2cnn(C)c21 (stereo not drawn)
cytotoxicity at 10 µM: 2.98%

CCOCC1CN(Cc2cc(C)on2)Cc2cn(C)nc21 (stereo not drawn)
cytotoxicity at 10 µM: 13.6%

O=C(NCc1cccnc1)C1=NOC2(CCN(C3CCOCC3)C2)C1 (stereo not drawn)
cytotoxicity at 10 µM: -1.63%

O=C(c1ccccc1)N1CC[C@H]2C[C@H](c3nccs3)O[C@@H]2C1
cytotoxicity at 10 µM: 8.39%

O=C(NCCn1ccc(-c2ccccn2)n1)c1ccncc1
cytotoxicity at 10 µM: -20.7%

CS(=O)(=O)NC[C@]12COC[C@H]1CN(C(=O)c1ccccc1)C2
cytotoxicity at 10 µM: 1.44%

O=C(Nc1ccccc1)c1n[nH]c(-n2cnnc2)n1
cytotoxicity at 10 µM: 9.37%

Cc1nn(C)c(C)c1CNC(=O)c1cc(NC(=O)C2CC2)n(C)n1
cytotoxicity at 10 µM: 5.31%

CCOCc1cccc(S(=O)(=O)Nc2ncc(C)s2)c1
cytotoxicity at 10 µM: 6.38%

CCCNC(=O)C(C)n1nc(-c2ccc(C)o2)cc(N)c1=O (stereo not drawn)
cytotoxicity at 10 µM: -1.15%

CCC1c2cccn2CCN1S(=O)(=O)N1CCOCC1 (stereo not drawn)
cytotoxicity at 10 µM: 7.25%

CSc1nnc(CNC(=O)Nc2ccccc2F)n1C
cytotoxicity at 10 µM: 4.09%

O=C(NCC1CCCO1)c1cc(-c2cccnc2)c2cnccc2n1 (stereo not drawn)
cytotoxicity at 10 µM: 15.2%

NC(=O)c1ccc(C2CN(Cc3ccc(F)cc3)CCO2)nc1 (stereo not drawn)
cytotoxicity at 10 µM: 18.6%

CC[C@H](Cn1ncc2ccccc2c1=O)NC(=O)c1ccccn1
cytotoxicity at 10 µM: -4.27%

O=C(C1CC1)N1C[C@H]2CCCN(S(=O)(=O)c3ccc(Cl)s3)[C@H]2C1
cytotoxicity at 10 µM: 8.26%

CCCN1C[C@H](NC(=O)c2cccs2)[C@@H](c2ccc(OC)cc2)C1
cytotoxicity at 10 µM: -9.96%

O=C(c1cccnc1)N1CCOC(c2ccc(-c3cncnc3)cn2)C1 (stereo not drawn)
cytotoxicity at 10 µM: -16%

Cc1nc(NC2CCCC2)cc(C2CCN2C(=O)c2ccccc2)n1 (stereo not drawn)
cytotoxicity at 10 µM: -6.31%

Cc1ccc(S(=O)(=O)NC(CO)CC(C)C)cc1N(C)C (stereo not drawn)
cytotoxicity at 10 µM: -0.996%

CC(=O)c1cccc(OCC(=O)N(CC(C)C)C2CCN(C)CC2)c1
cytotoxicity at 10 µM: -17.6%

CN(C)C(=O)CCC[S+]([O-])Cc1ccc(F)c(F)c1 (stereo not drawn)
cytotoxicity at 10 µM: 12.2%

CC(C)(NS(C)(=O)=O)C(=O)NCCc1csc2ccccc12
cytotoxicity at 10 µM: 0.694%

CN(C(=O)c1ccccc1N(C)S(C)(=O)=O)c1ccc(C(C)(C)C)cc1
cytotoxicity at 10 µM: 5.17%

CC(C)CC(=O)N1Cc2ccccc2CC1C(=O)Nc1nccs1 (stereo not drawn)
cytotoxicity at 10 µM: -135%

Cn1c(CN2CCCC(N3CCNC3=O)C2)cc(=O)n(C)c1=O (stereo not drawn)
cytotoxicity at 10 µM: -5.6%

CC(NCCc1nccn1Cc1ccccc1)c1cccs1 (stereo not drawn)
cytotoxicity at 10 µM: 3.68%

CCCC(C#N)NC(=O)CCCOc1cccc(F)c1 (stereo not drawn)
cytotoxicity at 10 µM: -44.1%

CNS(=O)(=O)c1ccc(F)c(C(=O)NCc2ccnc(OC)c2)c1
cytotoxicity at 10 µM: -9.8%

CNC(=O)CCS(=O)(=O)Cc1nnnn1-c1ccccc1
cytotoxicity at 10 µM: 15.3%

C1CCC(CNC2CCCN(Cc3noc(C4CC4)n3)C2)CC1 (stereo not drawn)
cytotoxicity at 10 µM: -4.15%

CCOc1cc(CN(C)CCCO)ccc1OC(F)F
cytotoxicity at 10 µM: -14.1%

CCn1cnnc1C1CCN(C(=O)c2ccnc(N(C)C)c2)CC1
cytotoxicity at 10 µM: 8.2%

O=C(CC1CN(Cc2ccccc2)CCO1)Nc1ccsc1 (stereo not drawn)
cytotoxicity at 10 µM: -16.4%

CC(C)NC(=O)CCNC(=O)c1cc(F)ccc1NS(C)(=O)=O
cytotoxicity at 10 µM: -4.24%

CCN(C(=O)NCCc1ccccc1Cl)C(C)CS(C)(=O)=O (stereo not drawn)
cytotoxicity at 10 µM: 8.83%

COc1cc(F)c(S(=O)(=O)N2c3ncccc3NC(=O)C2C)cc1OC (stereo not drawn)
cytotoxicity at 10 µM: -1.92%

Cc1cccc(OCC(=O)N(Cc2ccncc2)C2CC2)c1
cytotoxicity at 10 µM: -40.4%

NC(=O)NC(CC(=O)NCCc1cccc(F)c1)c1cccs1 (stereo not drawn)
cytotoxicity at 10 µM: 1.55%

COCc1cccc(NC(C)C(=O)N(C)Cc2ccccc2)c1 (stereo not drawn)
cytotoxicity at 10 µM: -0.42%

O=C(Cc1ccccc1)N1CCC2(CC1)CC(Nc1cnccn1)CO2 (stereo not drawn)
cytotoxicity at 10 µM: 5.1%

CS(=O)(=O)N1C[C@@H]2CCN(C(=O)c3cscn3)[C@@H]2C1
cytotoxicity at 10 µM: 9.79%

O=C(NCC1Cn2nnc(-c3ccncc3)c2CO1)c1ccc[nH]1 (stereo not drawn)
cytotoxicity at 10 µM: 1.6%

O=C(c1ccnnc1)N1C[C@@H](OCC2CCOCC2)[C@H]2OCCC[C@H]21
cytotoxicity at 10 µM: -4.66%

CC(C)[C@@H]1CN(C(=O)NCc2ccco2)C[C@H]1N(C)C
cytotoxicity at 10 µM: 12.7%

CCC[C@H]1CN(C2CCOCC2)C[C@@H]1NC(=O)CCCn1ccnc1
cytotoxicity at 10 µM: 8.06%

COc1ccc(C(=O)N2C[C@@H](O)[C@H](NCc3ncccc3C)C2)cc1
cytotoxicity at 10 µM: 0.225%

O=C(NCC1CCCCO1)c1cc(Cn2cnc3ccccc32)[nH]n1 (stereo not drawn)
cytotoxicity at 10 µM: -11.3%

CC(C)S(=O)(=O)N1CCCC(c2nnc(Cn3ccnc3)n2C)C1 (stereo not drawn)
cytotoxicity at 10 µM: -2.83%

COc1ccccc1OC1CN(C(=O)C(c2ccccc2F)N(C)C)C1 (stereo not drawn)
cytotoxicity at 10 µM: 3.91%

CCc1cc(C(=O)NCC2CCN(Cc3cccc(C#N)c3)C2)on1 (stereo not drawn)
cytotoxicity at 10 µM: 4.98%

CCC(Nc1ncccn1)c1cccnc1 (stereo not drawn)
cytotoxicity at 10 µM: 5.84%

O=C(CCc1nc(Cl)n[nH]1)N1C[C@H](CO)C[C@H](CN2CCCC2)C1
cytotoxicity at 10 µM: 0.77%

COc1cccc([C@H]2CN(C(=O)c3noc4c3CCCC4)C[C@@H]2N)c1
cytotoxicity at 10 µM: 2.57%

Cc1cc(C)n(C2CN(C(=O)Cn3c(=O)c(C)nc4ccccc43)C2)n1
cytotoxicity at 10 µM: -7.59%

COCCC1(C(=O)O)CCCN(CCc2ccccc2)C1 (stereo not drawn)
cytotoxicity at 10 µM: 10.6%

CCn1cnc(NC(=O)N2CCC(c3ccc(F)cc3)C2)n1 (stereo not drawn)
cytotoxicity at 10 µM: 4.17%

Cc1nc(CNc2nc(-c3ccco3)nc3c2CCNCC3)n[nH]1
cytotoxicity at 10 µM: -9.08%

C[C@@H]1CN(C(=O)C2(Cn3cccn3)CC2)CC[C@@]1(O)C1CCOCC1
cytotoxicity at 10 µM: 3.48%

CCC(C)N(Cc1cccnc1)Cc1ccccc1Cn1cccn1 (stereo not drawn)
cytotoxicity at 10 µM: -43%

Cc1ccc(C(C(=O)NCc2cc(C)[nH]n2)N(C)C)cc1 (stereo not drawn)
cytotoxicity at 10 µM: -0.671%

CCCNS(=O)(=O)c1ccc(C(=O)NC(CC)c2cnn(C)c2)cc1 (stereo not drawn)
cytotoxicity at 10 µM: 6.1%

CCc1cc(N[C@H]2CCC[C@H]2O)n2nccc2n1
cytotoxicity at 10 µM: -4%

Cn1cc2ncn(CCNc3cccnc3)c(=O)c2n1
cytotoxicity at 10 µM: 2.52%

O=C(c1ccc(N2CCOCC2)nc1)N1CCCC(n2cccn2)C1 (stereo not drawn)
cytotoxicity at 10 µM: -11.2%

CC(C)CS(=O)(=O)CC(=O)NC(C)c1nnc2n1CCC2 (stereo not drawn)
cytotoxicity at 10 µM: -19.1%

CC(C)(C)c1ncc(CNCC2CCCN2c2cccnn2)s1 (stereo not drawn)
cytotoxicity at 10 µM: -3.33%

OCC1CCCN1c1cc(NCc2cccs2)ncn1 (stereo not drawn)
cytotoxicity at 10 µM: -5.62%

Cn1ccc(CN2CCC(CN3CCOCC3)CC2)cc1=O
cytotoxicity at 10 µM: -11%

CC(Cn1cccn1)NC(=O)NCc1cccnc1 (stereo not drawn)
cytotoxicity at 10 µM: -0.088%

Cc1nc(CN2CCCC(N(C)CC(=O)Nc3cccnc3)C2)no1 (stereo not drawn)
cytotoxicity at 10 µM: -7.88%

CC(C)(O)CN1CCN(C(=O)c2cccc3[nH]ncc23)CC1
cytotoxicity at 10 µM: 3.28%

CC(C(=O)Nc1ccc(N2CCCC2)nc1)n1ccnc1 (stereo not drawn)
cytotoxicity at 10 µM: -8.53%

Cc1ccc(CNC(C)c2ccc3[nH]c(=O)[nH]c3c2)s1 (stereo not drawn)
cytotoxicity at 10 µM: -10.7%

c1cnc(Nc2cncc(C3CCCN3)n2)cn1 (stereo not drawn)
cytotoxicity at 10 µM: -8.69%

Cc1cccc(CN2CCCCC2c2n[nH]cc2-c2cc(C)no2)c1 (stereo not drawn)
cytotoxicity at 10 µM: 6.5%

Cc1cc(C[C@@H]2COC[C@H]2NCc2ccc(C(F)(F)F)cc2)on1
cytotoxicity at 10 µM: -18.7%

CN1CCN(C[C@H]2OC[C@@H]3CCN(C(=O)c4cnccn4)C[C@@H]32)CC1
cytotoxicity at 10 µM: 12%

Fc1cnc(N2CC[C@@H]3O[C@@H](COCc4cccnc4)CC[C@@H]32)nc1
cytotoxicity at 10 µM: 10.1%

COc1c(CNCc2nnc3n2CCCCC3)c(C)nn1C
cytotoxicity at 10 µM: 9.03%

COCC1CN(C(=O)c2cccn2C)Cc2c1cnn2CC1CC1 (stereo not drawn)
cytotoxicity at 10 µM: 8.07%

COCC1c2c(cnn2C)CCN1Cc1ccc(C)cc1 (stereo not drawn)
cytotoxicity at 10 µM: 45%

CN(C)C(=O)c1nn(C)c2c1CN(Cc1ccc(F)cc1)C2
cytotoxicity at 10 µM: -9.88%

Cc1nnc([C@H]2C[C@@H]3CCN(Cc4ccc(C)o4)C[C@H]3O2)[nH]1
cytotoxicity at 10 µM: -2.1%

CCc1ccc(CN2CCc3c(nnn3C)C2COC)cc1 (stereo not drawn)
cytotoxicity at 10 µM: 7.28%

O=C(NCC1CC1)C1CN(c2ncccn2)Cc2ccnn2C1 (stereo not drawn)
cytotoxicity at 10 µM: 0.705%

CNC(=O)c1cc(C2CCCN2)n[nH]1 (stereo not drawn)
cytotoxicity at 10 µM: -11.9%

CCc1nccn1-c1cccc(C2CCCN2)n1 (stereo not drawn)
cytotoxicity at 10 µM: -5.77%

c1csc(CN2CCCC3(COCCN(Cc4c[nH]nn4)C3)C2)c1 (stereo not drawn)
cytotoxicity at 10 µM: 5.1%

c1ccc(CN2CC[C@]3(C[C@@H](Oc4ccccn4)CO3)C2)nc1
cytotoxicity at 10 µM: -1.88%

Cn1cc(CN2C[C@H]3CCC[C@@H](CNc4ncccn4)[C@H]3C2)cn1
cytotoxicity at 10 µM: -2.57%

O=C(Cc1ccsc1)N1C[C@@H]2OCCN(CC3CC3)[C@@H]2C1
cytotoxicity at 10 µM: 10.1%

O=C1CC(c2ccccc2)C2(CCN(CC3CC3)CC2)N1 (stereo not drawn)
cytotoxicity at 10 µM: -6.47%

CCOCC1CN(S(=O)(=O)CC)Cc2cnn(CC3CC3)c21 (stereo not drawn)
cytotoxicity at 10 µM: 9.55%

O=c1c2sccc2nc2n1CCN(Cc1ccc(F)c(F)c1)CC2
cytotoxicity at 10 µM: -26%

CC(C)CN1C[C@@H]2C[C@H](C(=O)NC3CCC3)[C@H](C1)O2
cytotoxicity at 10 µM: 2.37%

CC(C)CN1C[C@@H]2C[C@H](C(=O)N3CCCC3)[C@H](C1)O2
cytotoxicity at 10 µM: 3.17%

O=S(=O)(c1cccnc1)N1C[C@H]2CC[C@@H](C1)N(Cc1ccccn1)C2
cytotoxicity at 10 µM: -0.807%
